This is a sample that favours compounds with a hit; in the whole collection about 9.6% have one here.
b-catenin transl – alters nuclear translocation of beta-catenin in HeLa cells. immunofluorescence imaging. nuclear translocation activity, % at 5 µM. 0.3% of 190,000 active. AID 1665;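 active means nuclear translocation activity above 50% at 5 µM, with a well cell count of 50 or more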;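 further: per-cell ratio of nuclear to cytoplasmic median beta-catenin stain intensity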
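Test system: human HeLa cells, endogenous beta-catenin. Times: 24 h compound exposure, 37°C. Measured by: beta-catenin immunofluorescence imaging with DAPI.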
APP transl inh – APP translation inhibition. SH-SY5Y APP 5'UTR-luciferase reporter, luminescence. inhibition, % at 2 µM. 0.82% of 190,000 active;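 active means inhibition above a set limit, derived from the sample mean plus 3 SD, cut at about 45% in these data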
BaF3 tox – reduces parental Ba/F3 cell viability, JAK2V617F counter-screen; inhibition, % at 5.6 µM; CellTiter-Glo ATP luminescence; 1.1% of 220,000 active;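 active means inhibition above a per-campaign cutoff, the mean inhibition of all tested compounds plus 3 SD, cut at about 27% in these data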
Ba/F3 V617F tox – reduce viability of Ba/F3 cells dependent on JAK2V617F. Ba/F3 EpoR-JAK2V617F viability, ATP luminescence. 1.1% of 220,000 active. inhibition, % at 5.6 µM;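 active means inhibition above the campaign mean plus 3 SD over all tested compounds, cut at about 24% in these data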;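 further: cytokine-independent growth of Ba/F3 cells driven by EpoR plus mutant JAK2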
Lmaj promast – inhibitors of Leishmania major promastigote growth. Leishmania major promastigotes, resazurin fluorescence viability. inhibition, % at 10 µM. 9% of 200,000 active. AID 1063; in the data active means inhibition above about 50%;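 further: promastigotes grown with compound for 44 hours at 28 °C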
MT stabilizer – microtubule stabilization, imaging screen. AID 2205. % tubulin-high responders, % at 10 µM. 0.83% of 200,000 active. HeLa tubulin immunostaining HCS, 24 h; share of cells brighter than vehicle mean+2SD;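 active means plate Z-score above 3 for both tubulin-high and condensed-nucleus cell shares, with cell loss under 80%, at 10 µM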;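 further: anti alpha tubulin signal scored within the nucleus-defined area of each cell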
Large screens that a line does not name were inactive.

Cc1cc(C)nc(SC2=CS(=O)(=O)c3ccccc32)n1	none
CCOC(=O)Cc1cc(-c2ccc(OC)cc2)nc2ccc3ccccc3c12	Lmaj promast 99
Cn1c(O)c(N=NC(=O)c2ccccc2O)c2ccccc21	none
CCOC(=O)c1cnn2c(C(F)(F)F)cc(-c3ccccc3)nc12	none
CC1CCCN(CCCCOc2cccc(Br)c2)C1 (centres undefined)	Lmaj promast 99
O=C(Nc1ccc(NC(=O)C2CC2)nc1)c1ccncc1	none
O=C(NC(=S)NCCN1CCOCC1)c1cccc(Cl)c1	none
Cn1cnnc1Sc1cc(N2CCN(S(=O)(=O)c3ccccc3)CC2)ccc1[N+](=O)[O-]	none
Cn1c(=O)n(CCOc2ccc([N+](=O)[O-])cc2)c2ccccc21	none (no result: APP transl inh, Lmaj promast, MT stabilizer)
c1ccc2c(c1)nc(CN1CCOCC1)n1c3ccccc3nc21	none
Cc1nc2ccc(NS(=O)(=O)c3c(C)c(C)cc(C)c3C)cc2s1	MT stabilizer 44
CCOc1cccc(C(=O)NC(c2ccccc2)C(C)C)c1 (centres undefined)	Lmaj promast 57
Cc1cc2ccccc2n2c(SCC(=O)Nc3ccc(S(=O)(=O)N4CCC(C)CC4)cc3)nnc12	none
CC(=O)Nc1cccc(N=NN2CCCCC2)c1	none
Cc1nnc(SCC(=O)NCc2ccccc2Cl)[nH]c1=O	none
O=C1OC(Nc2ccc(Br)cn2)c2ccccc21 (centres undefined)	none
O=C(Nc1cc(S(=O)(=O)Nc2ccc(Cl)cc2)ccc1N1CCCCC1)c1ccc(F)cc1Cl	none
CCOc1cc(NC(=S)Nc2ccccc2)c(OCC)cc1NC(=O)c1ccccc1	Lmaj promast 88 (no result: b-catenin transl)
CCc1ccc(NC(=O)CSc2nnc(COc3ccc4c(c3)CCCC4)o2)cc1	none (no result: b-catenin transl)
O=C(CN1CCN(C(c2ccccc2)c2ccccc2)CC1)N1CCN(c2ccccc2)CC1	none (no result: APP transl inh, Lmaj promast, MT stabilizer)
CCOC(=O)C1CCC2(CC1)C(C#N)=C(N)Oc1n[nH]c(C)c12 (centres undefined)	none
COc1ccccc1-c1nnc(SCC(=O)NCc2cccs2)n1N	none
CC(C)(C)c1ccc(OCCN2CCCC2)cc1	Lmaj promast 97
CCn1c(/C=C/Nc2ccccc2)[n+](CC)c2cc(Cl)c(Cl)cc21	Lmaj promast 100
COc1ccc(-n2nc([N+](=O)[O-])c(=NCc3ccc4c(c3)OCO4)n2O)cc1	Lmaj promast 97
COc1ccc(-c2nnc(SCC(=O)N(C)C3CCS(=O)(=O)C3)n2N)cc1OC (centres undefined)	none
COc1ccc(-n2nnnc2-c2cccc(OC)c2)cc1	APP transl inh 91.3, BaF3 tox 71.4, Ba/F3 V617F tox 77.8, MT stabilizer 18.4
CCOc1cc(CNc2ccc3c(c2)OCCO3)cc(Br)c1OCC(N)=O	none
O=C(NC(=S)Nc1ccc(CN2CCCCC2)cc1)c1cc2ccccc2o1	none (no result: APP transl inh, Lmaj promast, MT stabilizer)
CCOC(=O)C1=C(N)N(c2ccccc2)C2=C(C(=O)CCC2)C1c1cccnc1 (centres undefined)	Lmaj promast 72 (no result: b-catenin transl)
O=C(/C=C/c1ccco1)Nc1nc(-c2ccccn2)cs1	Lmaj promast 100
COCCCNCCCOc1ccc(C)cc1Br	Lmaj promast 98.9
CC(C)C(NC(=O)OCc1ccccc1)C(=O)NC1CCCCC1 (centres undefined)	none
CC(=O)Nc1ccc(NS(=O)(=O)c2ccc3ccccc3c2)cc1	none (no result: b-catenin transl, APP transl inh)
Cc1ccc(NC(=O)C2CCCN2C(=O)OC(C)(C)C)cc1C (centres undefined)	none (no result: APP transl inh, Lmaj promast, MT stabilizer)
O=C(/C=C/c1ccnc2ccccc12)c1cccs1	Lmaj promast 99.8
CCOc1ccc(OCC)c(NC(=O)C2CCN(S(=O)(=O)c3c(C)[nH]c(=O)[nH]c3=O)CC2)c1	none
CC(CNCC1CCCO1)COc1cccc2ccccc12 (centres undefined)	Lmaj promast 80
COCCn1nnnc1C(CC(C)C)N1CCN(c2nc3ccccc3s2)CC1 (centres undefined)	none
CCOc1cc(C=O)cc(Br)c1OCC(=O)NCCc1ccccc1	none
c1ccc(C(c2nnnn2Cc2ccco2)N2CCN(c3nc4ccccc4s3)CC2)cc1 (centres undefined)	Lmaj promast 98
CCN(Cc1ccccc1)S(=O)(=O)c1ccc(S(=O)(=O)N2CCN(CCC#N)CC2)cc1	none
COc1ccc(Br)cc1/C=C/C(=O)c1ccc(NC(C)=O)cc1	b-catenin transl 52, Lmaj promast 100
O=C(COC(=O)CN1C(=O)C2CCCCC2C1=O)Nc1ccc(S(=O)(=O)N2CCOCC2)cc1 (centres undefined)	Lmaj promast 56.6
CC1CN(C(=O)Nc2ccc3snnc3c2)c2ccccc21 (centres undefined)	Lmaj promast 51.1
Cc1nc2c(-c3ccccc3)c(C)[nH]n2c(=O)c1Cc1ccccc1	none
N#CCCn1cc(C(=O)N2CCCCC2)c(-c2ccc([N+](=O)[O-])cc2)n1	none
CCN(CC)S(=O)(=O)c1ccc(Cl)c(C(=O)NCc2ccco2)c1	none
C/C(=N/NC(=O)c1cn(-c2cccc(C)n2)cn1)c1ccc(C)cc1	Lmaj promast 77
COc1ccc(/C=C2/C(=O)N(c3nc4ccccc4s3)N=C2CSc2ccc(Cl)cc2)cc1	Lmaj promast 100 (no result: b-catenin transl)
COC(=O)c1cn(-c2ccccc2)c(=O)c2ccccc12	none
CC1CC1C(=O)Nc1nc(-c2cccs2)c(-c2cccs2)s1 (centres undefined)	Lmaj promast 62
CC1CC(C)(C)NC(=S)N1CCCC(=O)Nc1ccccc1F (centres undefined)	none
CCCCn1nc(C(=O)Nc2nc3c(s2)CCCC3)c2ccccc2c1=O	none
O=C(Nc1cccc(O)c1)c1ccccc1	Lmaj promast 62
COc1ccc(CC2(CO)CCN(Cc3ccncc3)CC2)cc1	Lmaj promast 89
Cc1[nH]c2ccccc2c1CCN(Cc1cccs1)C(=S)Nc1ccccc1	none
CO/C=C\C=C/c1nnn(-c2ccc(Cl)cc2)n1	none
COc1cccc(CNCCc2c[nH]c3ccccc23)c1OCc1ccc(F)cc1	Lmaj promast 100.4
CCOc1ccc2[nH]c(=O)c(CN(CCO)C(c3nnnn3C3CCCCC3)C(C)C)cc2c1 (centres undefined)	Lmaj promast 69
CC/S(C)=N/S(=O)(=O)c1ccc(C)cc1 (centres undefined)	none
CCCC(=O)Nc1ccccc1-c1nnn(CC(=O)Nc2ccc(OCC)cc2)n1	none
CS(=O)(=O)N1CCC(Oc2ccccc2C(=O)NC(C2CC2)C2CC2)CC1	none
Cc1ccc(C(NC(=O)NCCCN2CCOCC2)=C(Cl)Cl)cc1F	Lmaj promast 81
O=C1c2cccc(OCC(=O)N3CCCc4ccccc43)c2CCN1Cc1cccnc1	none
CCOc1ccccc1N(C)C(=O)C1CCN(S(=O)(=O)c2cccc3nonc23)CC1	APP transl inh 63 (no result: b-catenin transl)
COc1ccc(NC(=O)c2cccc(-n3c(C)ccc3C)c2)c(OC)c1	Lmaj promast 63
